Assay outcomes from PubChem BioAssay.
Sampled rows, rich in hits. Any-hit rate of the full collection: about 3.5%.
MrgX1 agonist: agonists of human MrgX1 receptor | MrgX1-HEK293 cells, Fluo-4 calcium fluorescence, agonist mode; hits give high values | hit rate 0.44% among 310,000 | AID 588627 | B-score at 10 µM | Q96LB2;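 active means calcium response B-score plate-corrected fluorescence ratio at least 3 library SD, with starting fluorescence B-score inside 5 SD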
Target sequence (Q96LB2 whole entry, looked up): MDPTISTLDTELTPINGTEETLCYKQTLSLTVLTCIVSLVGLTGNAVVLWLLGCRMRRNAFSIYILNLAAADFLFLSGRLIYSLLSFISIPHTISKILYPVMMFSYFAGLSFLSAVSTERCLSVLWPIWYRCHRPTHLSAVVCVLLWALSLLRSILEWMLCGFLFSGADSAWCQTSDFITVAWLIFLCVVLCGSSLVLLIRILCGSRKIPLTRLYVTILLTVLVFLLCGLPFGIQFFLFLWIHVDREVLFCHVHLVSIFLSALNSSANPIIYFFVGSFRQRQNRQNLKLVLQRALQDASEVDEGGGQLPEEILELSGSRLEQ
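Test system: HEK293 cells stably expressing human MrgX1 receptor; Input: fifteen thousand cells per well; Dosing: compound delivered in addition one of three; Schedule: overnight seeding, then 1 h dark dye loading; Technique: Fluo-4 NW calcium fluorescence; Measure: B-scored fluorescence response ratio; Controls: positive and negative controls per plate.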
MrgX1 antagonist: antagonists of human MrgX1 receptor; Q96LB2; MRGX1-HEK293 calcium flux, Fluo-4, BAM8-22 antagonism; hits give low values; B-score at 10 µM; hit rate 1.3% among 310,000;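 active means calcium-response B-score plate-corrected more than 3 library SD below zero, starting fluorescence within 5 deviations, no agonist response on first addition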;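 further: peak minus trough fluorescence over baseline after final BAM8-22 challenge near maximal dose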
RGS4 inh: inhibitors of human RGS4; P49798; HEK293 M3R/RGS4 inducible, Fluo-4 calcium flux; hits give high values; triggered by carbachol at its EC20; B-score at 10 µM; hit rate 0.45% among 310,000; AID 463165;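 active means B-score, a plate-corrected calcium signal, over three deviations above library mean, with baseline fluorescence within five deviations of library mean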;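 further: RGS4 expression induced by doxycycline in cells with stable M3 receptor; B-score is computed from the integrated fluorescence ratio over baseline after carbachol; higher B-score means a larger calcium signal and so more RGS4 inhibition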
Target sequence (P49798 whole entry, looked up): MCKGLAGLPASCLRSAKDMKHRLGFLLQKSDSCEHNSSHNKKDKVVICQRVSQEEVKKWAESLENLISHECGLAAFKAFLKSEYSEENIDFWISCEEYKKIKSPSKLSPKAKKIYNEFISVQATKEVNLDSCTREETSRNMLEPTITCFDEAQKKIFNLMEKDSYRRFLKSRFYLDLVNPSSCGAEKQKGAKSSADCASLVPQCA
MrgX1 PAM: allosterically activates human MrgX1 receptor signaling | Q96LB2 | B-score at 10 µM | MrgX1-HEK293, Fluo-4 calcium flux, FDSS; hits give high values | hit rate 0.63% among 310,000;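 active means plate-corrected calcium response at least 3 library SD above typical, normal starting fluorescence, not activating the receptor alone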;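 further: compound read alongside a low EC10 to EC30 dose of BAM8-22 agonist; peak minus trough fluorescence over baseline measured at the second addition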
RGS4 act: potentiators or activators of RGS4 | HEK293 M3R/inducible RGS4, carbachol calcium flux Fluo4; hits give low values | B-score at 10 µM | hit rate 0.92% among 310,000 | AID 463111;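 active means B-score of the integrated calcium signal more than 4 SD below the library mean, with starting fluorescence not abnormally high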;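 further: negative B-score means reduced calcium response which marks RGS4 activation or potentiation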
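Reagent: ECmax carbachol challenge; Test system: M3R-expressing HEK293 line, RGS4 induced by doxycycline; Schedule: overnight RGS4 induction, 30 min dye load 37 °C, 20 min compound RT; Detection: calcium dye Fluo4 fluorescence; Read-out: Agonist-evoked peak-minus-minimum fluorescence over baseline, integrated ratio, B score.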
RGS4 block valid: RGS4 inhibitor validation; shares compounds with RGS4 inh; HEK293 M3R/RGS4, carbachol calcium Fluo-4 fluorescence; carbachol added at its EC20; 0 = buffer wells, 100 = carbachol control; calcium response, % at 10 µM; hit rate 65% among 1,700; AID 492999;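 active means duplicate-averaged calcium response above the buffer-only control mean plus 5 SD of those controls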;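 further: integrated fluorescence ratio F max minus min over baseline F0; higher response in RGS4-induced cells means RGS4 inhibition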
M3R Ca ctr: counter-screen for RGS4 inhibitors: effect in non-induced cells | HEK293 M3R non-induced, carbachol calcium Fluo-4; submaximal (EC20) carbachol stimulus; buffer wells 0%, carbachol control wells 100% | hit rate 20% among 1,900 | activity (percent), % at 10 µM | shares compounds with RGS4 inh; call rule not given here;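 further: RGS4 induction absent so cells express M3R without RGS4; higher means more calcium signal and flags a non-specific hit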
M3R basal Ca ctr: second RGS4 inhibitor counter-screen in uninduced cells lacking carbachol; HEK293 M3R/RGS4 non-induced, Fluo-4 calcium, no carbachol; normalised: buffer wells 0%, carbachol wells 100%; hit rate 22% among 1,900; calcium response (agonist-mode artifact), % at 10 µM; shares compounds with RGS4 inh;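 active means duplicate-averaged calcium rise in uninduced cells above buffer wells' mean plus 5 SD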
* = called active by the depositor; i = inactive; . = no result shown.

SMILES	MrgX1 agonist	MrgX1 antagonist	RGS4 inh	MrgX1 PAM	RGS4 act	RGS4 block valid	M3R Ca ctr	M3R basal Ca ctr
Cc1cccc(N=c2oc3cc(O)ccc3cc2C(N)=O)c1	i	i	4.71*	i	i	6.0%*	i	30.5%*
CC(C)CCN1C(=O)c2ccc(C(=O)NCc3ccccn3)cc2C1=O	i	i	i	i	i	.	.	.
CC(C)(C)c1cc(NCCCn2ccnc2)n2ncc(-c3ccccc3)c2n1	i	i	9.04*	i	i	10.5%*	i	i
COc1ccc(C2C(C#N)=C(N)Oc3cc(O)ccc32)cc1OC (stereo not drawn)	i	i	i	i	i	.	i	i
COc1ccc(C2=NOC(C(=O)NCCN3CCOCC3)C2)cc1 (stereo not drawn)	i	i	i	i	i	.	.	.
COc1ccc(S(=O)(=O)Nc2nnc(Cc3ccc(OC)c(OC)c3)s2)cc1	i	i	i	i	i	.	.	.
CN(C(=O)C1CCC(=O)N(Cc2cccc(F)c2)C1)C1CCCCC1 (stereo not drawn)	i	i	i	i	i	.	.	.
O=C(c1ccc(COCC(F)(F)F)o1)N1CCCCCC1	i	i	i	i	i	.	37.5%*	i
O=C(O)CCc1ccc(-c2ccc(Br)cc2)o1	i	i	i	i	i	.	i	i
CC(C)Oc1ccc(C2CC(=O)N(c3cccc(/C=C/C(=O)O)c3)C2=O)cc1 (stereo not drawn)	i	i	i	i	i	.	.	.
CCOC(=O)c1c(-c2ccc(C)o2)csc1NC(=O)CSc1nnnn1-c1ccccc1	i	i	9.86*	i	i	i	i	i
CCN(CC)c1ccc(N2C(=O)/C(=C\c3cccnc3)SC2=S)cc1	i	i	7.28*	i	i	i	i	i
CC(C)(CNC(=O)CCNC(=O)c1ccc(Br)cc1)N1CCOCC1	i	i	i	i	i	.	.	.
Cn1c(=O)[nH]c(=O)c2c1nc([N+](=O)[O-])n2Cc1ccccc1	i	i	11.6*	i	i	71.0%*	42.0%*	i
CCOc1cc(/C=C2\CN(C)C/C(=C\c3ccc(O)c(OCC)c3)C2=O)ccc1O	i	i	i	i	i	.	.	.
Clc1nc(Cl)nc(-c2cn(-c3ccccc3)c3ccccc23)n1	i	i	i	i	i	.	.	.
CCOC(=O)C1(Cc2ccccc2C)CCCN(C(=O)c2ccccn2)C1 (stereo not drawn)	i	i	i	i	i	.	.	.
Cc1ccc(-c2nn(-c3ccccc3)cc2/C=N/n2c(-c3ccncc3)n[nH]c2=S)cc1	i	i	i	i	i	i	i	i
CC(=O)N1c2ccc(S(=O)(=O)N3CCCC(C(=O)NC4CCCC(C)C4C)C3)cc2CC1C (stereo not drawn)	i	i	i	i	i	.	.	.
CN(C)Cc1nc2c(c(=O)[nH]1)C1(CCCCC1)Cc1ccccc1-2	i	i	i	i	i	.	.	.
COC(=O)c1c(N2C(=O)Nc3ccccc3N2O)sc2c1CCCC2	i	i	i	i	i	.	.	.
COc1cccc(/C=C/C(=O)c2ccc(C)c([N+](=O)[O-])c2)c1	32.1*	i	8.87*	i	i	i	39.5%*	i
COc1cc(C=O)ccc1OC(=O)c1cccnc1	i	i	i	i	i	.	.	.
O=C(NCc1ccc(Cl)cc1)c1ccc2ccccc2n1	i	i	i	i	i	.	.	.
CC(C)OC(=O)c1sc2nc(-c3ccccc3)ccc2c1N	i	i	i	i	i	.	.	.
SMILES	MrgX1 agonist	MrgX1 antagonist	RGS4 inh	MrgX1 PAM	RGS4 act	RGS4 block valid	M3R Ca ctr	M3R basal Ca ctr
O=C(/C=C/c1cccnc1)c1ccc([N+](=O)[O-])cc1	i	i	6.05*	i	i	43.0%*	54.5%*	i
CC(=O)Nc1cccc(C(=O)/C=C/c2ccc(Br)cc2)c1	i	i	7.22*	i	i	i	i	i
O=C(O)CCNS(=O)(=O)c1cccc2nsnc12	i	i	.	i	.	.	.	.
O=C1Nc2ccccc2/C1=C/C(=O)c1cccs1	i	i	7.13*	i	i	13.5%*	i	i
O=C(c1ccc(Cl)c(NC2=NC3CS(=O)(=O)CC3S2)c1)N1CCN(c2ccccc2)CC1 (stereo not drawn)	i	i	i	i	i	.	.	.
CCOc1cccc(-c2c(C(=O)N/N=C/c3ccncc3)nnn2-c2nonc2N)c1	i	i	i	i	i	i	i	i
Cc1ccc(S(=O)(=O)N2CCC(C(=O)OCC(=O)N(C)CC(=O)Nc3ccc(F)cc3)CC2)cc1C	i	i	i	i	i	.	.	.
Cn1c(-c2c(N)n(-c3ccccc3)c3nc4ccccc4nc23)nc2ccccc21	i	i	i	i	i	.	.	.
C=CCOc1ccc(/C=C2/C(=O)ON=C2C)cc1OC	i	i	9.41*	i	i	17.5%*	i	16.5%*
COC(=O)C1=C(CS(=O)(=O)c2ccc(Cl)cc2)NC(=O)NC1c1ccc(O)c(OC)c1 (stereo not drawn)	i	i	i	i	i	i	i	i
Cc1ccc(C(C2C(=O)CC(C)(C)CC2=O)C2C(=O)CC(C)(C)CC2=O)s1	i	i	24.5*	i	i	17.0%*	i	i
CN1C/C(=C/c2ccsc2)C(=O)/C(=C/c2ccsc2)C1	i	i	6.81*	i	i	9.5%*	i	i
O=C(CSC1=NS(=O)(=O)c2ccccc21)Nc1ccccc1	i	i	9.38*	i	i	25.0%*	i	i
Cc1ccc(/C=C/C2=NN(Cc3ccccc3)C(=O)CC2)cc1	i	i	i	i	i	.	.	.
c1ccc(Cc2noc(CN3CCN(C4CCc5ccccc5C4)CC3)n2)cc1 (stereo not drawn)	i	i	i	i	i	.	.	.
CC(C)(Oc1ccc(Cl)cc1)C(=O)N/N=C/c1cn[nH]c1-c1ccccc1	i	i	5*	i	i	26.0%*	i	i
Cc1cc(NC(=O)C(C)SCC(=O)Nc2cc(C(F)(F)F)ccc2N2CCCCC2)no1 (stereo not drawn)	i	i	i	i	i	.	.	.
O=C(Nc1nc(-c2cccs2)cs1)c1ccc(Cl)cc1	i	i	i	i	i	.	.	.
COc1ccc(Nc2nc(N)nc(CSc3nnc(N)s3)n2)cc1	i	i	i	i	i	.	.	.
